Measurements: ChEMBL document CHEMBL4706589, “Discovery of 5-bromo-4-phenoxy-N-phenylpyrimidin-2-amine derivatives as novel ULK1 inhibitors that block autophagy and induce apoptosis in non-small cell lung cancer” (Eur J Med Chem, 2020)

Key:
[1] = test system: HL-60; experiment: Antiproliferative activity against human HL60 cells assessed as reduction in cell viability after 24 hrs by MTT assay; format: functional, cell-based; details: HL-60, 24 h
Outline: (§1)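 Cells seeded at 5.5 × 10⁴ cells/mL in 96-well plates and grown 24 h before exposure to graded compound concentrations. Viability read by MTT after 24 h. A549, MCF-7 and MDA-MB-468 were kept in DMEM with 10% FBS under 5% CO₂; HL60 and U937 in RPMI 1640 with 10% FBS. IC50 taken as mean of triplicate tests.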

[2] = test system: U-937; experiment: Antiproliferative activity against human U937 cells assessed as reduction in cell viability after 24 hrs by MTT assay; format: functional, cell-based; details: U-937, 24 h; outline: as §1
[3] = test system: MDA-MB-468; experiment: Antiproliferative activity against human MDA-MB-468 cells assessed as reduction in cell viability after 24 hrs by MTT assay; format: functional, cell-based; details: MDA-MB-468, 24 h; outline: as §1
[4] = biological target: T1, Serine/threonine-protein kinase ULK1 (Homo sapiens) (UniProt O75385); experiment: Inhibition of recombinant human ULK1 at 10 uM preincubated for 60 mins followed by substrate addition and measured after 30 mins by ADP-glo assay; details: time 90.0 min
T1 sequence (whole entry): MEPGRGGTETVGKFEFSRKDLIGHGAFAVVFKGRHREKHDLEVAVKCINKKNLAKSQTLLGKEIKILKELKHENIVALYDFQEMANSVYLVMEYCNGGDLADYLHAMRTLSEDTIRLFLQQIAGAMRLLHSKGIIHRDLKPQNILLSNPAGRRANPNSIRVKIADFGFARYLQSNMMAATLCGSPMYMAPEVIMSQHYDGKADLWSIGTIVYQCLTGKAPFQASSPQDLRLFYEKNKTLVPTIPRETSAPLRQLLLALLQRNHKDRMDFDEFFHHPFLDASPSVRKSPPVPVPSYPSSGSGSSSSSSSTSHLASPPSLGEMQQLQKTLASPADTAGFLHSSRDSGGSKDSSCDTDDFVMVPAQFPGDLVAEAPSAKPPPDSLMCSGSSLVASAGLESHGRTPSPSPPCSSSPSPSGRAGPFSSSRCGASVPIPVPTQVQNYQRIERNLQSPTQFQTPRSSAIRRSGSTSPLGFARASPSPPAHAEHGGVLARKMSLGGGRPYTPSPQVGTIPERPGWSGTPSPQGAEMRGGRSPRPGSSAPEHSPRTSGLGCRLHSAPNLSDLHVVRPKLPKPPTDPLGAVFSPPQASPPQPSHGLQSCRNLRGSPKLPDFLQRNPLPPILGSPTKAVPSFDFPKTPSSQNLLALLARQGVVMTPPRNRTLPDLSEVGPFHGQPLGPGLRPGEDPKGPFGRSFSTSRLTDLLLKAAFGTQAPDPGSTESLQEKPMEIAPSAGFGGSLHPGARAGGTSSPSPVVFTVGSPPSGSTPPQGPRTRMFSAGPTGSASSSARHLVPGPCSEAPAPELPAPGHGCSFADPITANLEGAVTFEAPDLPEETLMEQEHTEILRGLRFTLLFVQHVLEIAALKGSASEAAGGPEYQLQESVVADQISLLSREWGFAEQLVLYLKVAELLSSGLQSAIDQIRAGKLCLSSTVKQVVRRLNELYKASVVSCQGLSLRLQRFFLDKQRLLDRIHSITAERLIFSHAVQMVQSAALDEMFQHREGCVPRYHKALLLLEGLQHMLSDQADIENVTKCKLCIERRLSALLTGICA
Outline: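 Recombinant ULK1 activity was measured by ADP-Glo luminescence of ADP formed, in 40 mM Tris pH 7.5, 20 mM MgCl₂, 0.1 mg/ml BSA and […]. After the kinase reaction, plates were mixed 2 min and held 40 min at room temperature. Detection reagent was then added for 30 min at room temperature before luminescence was read.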

[5] = test system: A549; experiment: Antiproliferative activity against human A549 cells assessed as reduction in cell viability after 24 hrs by MTT assay; format: functional, cell-based; details: A549, 24 h; outline: as §1
[6] = test system: MCF7; experiment: Antiproliferative activity against human MCF-7 cells assessed as reduction in cell viability after 24 hrs by MTT assay; format: functional, cell-based; details: MCF7, 24 h; outline: as §1

Work on `Cc1cccc(Nc2ncc(Br)c(Oc3cccc([N+](=O)[O-])c3)n2)c1` yielded an IC50 [1] of 38.7 µM, an IC50 [2] of 51.2 µM and an IC50 [3] of 36.7 µM. For the same molecule, the inhibition [4] was 40.2%, the IC50 [5] was 24.6 µM and the IC50 [6] was greater than 50 µM.

`CNC(=O)c1ccccc1Oc1nc(Nc2ccc(Br)cc2)ncc1Br` showed an IC50 [1] of 39.7 µM, an IC50 [2] greater than 50 µM and an IC50 [3] of 36.6 µM. For the same molecule, the inhibition [4] was 40.1%, the IC50 [5] was 23.5 µM and the IC50 [6] was greater than 50 µM.

Work on `O=[N+]([O-])c1ccc(Oc2nc(Nc3ccc(Cl)cc3)ncc2Br)c(F)c1` yielded an IC50 [1] greater than 50 µM, an IC50 [2] of 43.1 µM and an IC50 [3] greater than 50 µM. It also gave an inhibition [4] of 15.7%, an IC50 [5] of 37.6 µM and an IC50 [6] greater than 50 µM.

`CNC(=O)c1ccccc1Oc1nc(Nc2cc(OC)c(OC)c(OC)c2)ncc1Br` gave an IC50 [1] of 18.9 µM, an IC50 [2] of 25.1 µM and an IC50 [3] of 18.4 µM. The IC50 [5] was 6.78 µM and the IC50 [6] was 26.2 µM.

With `CNC(=O)c1ccccc1Oc1nc(Nc2ccc(C(F)(F)F)cc2)ncc1Br` the IC50 [1] was greater than 50 µM, the IC50 [2] was greater than 50 µM and the IC50 [3] was greater than 50 µM. For the same molecule, the inhibition [4] was 21.6%, the IC50 [5] was greater than 50 µM and the IC50 [6] was greater than 50 µM.

`CCN(CC)CCNc1ccnc(Nc2cc(OC)c(OC)c(OC)c2)n1` showed an IC50 [1] greater than 50 µM, an IC50 [2] greater than 50 µM and an IC50 [3] greater than 50 µM. The inhibition [4] was 13.4%, the IC50 [5] was 46.4 µM and the IC50 [6] was greater than 50 µM.

With `Cc1cccc(Nc2ncc(Br)c(Oc3cccc(F)c3)n2)c1` the IC50 [1] was 15.5 µM, the IC50 [2] was 19.4 µM and the IC50 [3] was 29.2 µM. For the same molecule, the inhibition [4] was 49.3%, the IC50 [5] was 13.9 µM and the IC50 [6] was 26.8 µM.

`CCN(CC)CCNc1nc(Nc2cc(OC)c(OC)c(OC)c2)ncc1I` gave an IC50 [1] of 21.6 µM, an IC50 [2] of 22 µM and an IC50 [3] of 32.3 µM. The inhibition [4] was 44.9%, the IC50 [5] was 16.9 µM and the IC50 [6] was 32.7 µM.

In the case of `CNC(=O)c1ccccc1Oc1nc(Nc2ccccc2OC)ncc1Br`, the IC50 [1] is reported as greater than 50 µM, the IC50 [2] is reported as 52.1 µM and the IC50 [3] is reported as greater than 50 µM. The inhibition [4] was 19.2%, the IC50 [5] was 40.5 µM and the IC50 [6] was greater than 50 µM.

`CNC(=O)c1ccccc1Oc1nc(Nc2ccc(C)cc2C)ncc1Br` showed an IC50 [1] of 32.3 µM, an IC50 [2] of 49.6 µM and an IC50 [3] of 40.7 µM. For the same molecule, the inhibition [4] was 38.2%, the IC50 [5] was 27.3 µM and the IC50 [6] was 44.7 µM.

`COc1cc(Nc2ncc(I)c(NCCCN)n2)cc(OC)c1OC` was tested, and the IC50 [1] was 43.4 µM, the IC50 [2] was 39.9 µM and the IC50 [3] was greater than 50 µM. It also gave an inhibition [4] of 32.3%, an IC50 [5] of 39.6 µM and an IC50 [6] greater than 50 µM.

`O=[N+]([O-])c1ccc(Oc2nc(Nc3ccc(Br)cc3)ncc2Br)c(F)c1` gave an IC50 [1] greater than 50 µM, an IC50 [2] greater than 50 µM and an IC50 [3] greater than 50 µM. It also gave an inhibition [4] of 12.5%, an IC50 [5] of 51 µM and an IC50 [6] greater than 50 µM.

`Cc1cccc(Nc2ncc(Br)c(Oc3ccc(OCc4ccccc4)cc3)n2)c1` gave an IC50 [1] greater than 50 µM, an IC50 [2] greater than 50 µM and an IC50 [3] greater than 50 µM. The inhibition [4] was 16.3%, the IC50 [5] was 48.7 µM and the IC50 [6] was greater than 50 µM.

Work on `CNC(=O)c1ccccc1Oc1nc(Nc2ccccc2F)ncc1Br` yielded an IC50 [1] greater than 50 µM, an IC50 [2] greater than 50 µM and an IC50 [3] greater than 50 µM. For the same molecule, the inhibition [4] was 27.4%, the IC50 [5] was 35.5 µM and the IC50 [6] was greater than 50 µM.

For `CNC(=O)c1ccccc1Oc1nc(Nc2cccc(C)c2)ncc1Br`, the IC50 [1] was 16.2 µM, the IC50 [2] was 15.9 µM and the IC50 [3] was 18.6 µM. It also gave an inhibition [4] of 73.7%, an IC50 [5] of 6.1 µM and an IC50 [6] of 16.6 µM.

`CNC(=O)c1ccccc1Oc1nc(Nc2ccc3c(c2)OCO3)ncc1Br` was tested, and the IC50 [1] was greater than 50 µM, the IC50 [2] was greater than 50 µM and the IC50 [3] was greater than 50 µM. For the same molecule, the inhibition [4] was 22.2%, the IC50 [5] was greater than 50 µM and the IC50 [6] was greater than 50 µM.

Molecule `Cc1cccc(Nc2ncc(Br)c(Oc3ccc(Br)cc3)n2)c1` has an IC50 [1] of 14.7 µM, an IC50 [2] of 18.6 µM and an IC50 [3] of 31.3 µM. The inhibition [4] was 25.7%, the IC50 [5] was 10.3 µM and the IC50 [6] was 19.1 µM.

Molecule `CNC(=O)c1ccccc1Oc1nc(Nc2cccc(C(F)(F)F)c2)ncc1Br` has an IC50 [1] of 44 µM, an IC50 [2] of 45.5 µM and an IC50 [3] of 32.8 µM. The inhibition [4] was 38.8%, the IC50 [5] was 28.3 µM and the IC50 [6] was 57.8 µM.

With `Cc1cccc(Nc2ncc(Br)c(Oc3cc(Cl)cc(Cl)c3)n2)c1` the IC50 [1] was greater than 50 µM, the IC50 [2] was greater than 50 µM and the IC50 [3] was greater than 50 µM. The inhibition [4] was 3.78%, the IC50 [5] was 43.9 µM and the IC50 [6] was greater than 50 µM.

In the case of `CNC(=O)c1ccccc1Oc1nc(Nc2cccc(Br)c2)ncc1Br`, the IC50 [1] is reported as 38.7 µM, the IC50 [2] is reported as 49 µM and the IC50 [3] is reported as 31.9 µM. For the same molecule, the inhibition [4] was 62.7%, the IC50 [5] was 10.6 µM and the IC50 [6] was 42.5 µM.

Molecule `CCOc1ccccc1Oc1nc(Nc2cccc(C)c2)ncc1Br` has an IC50 [1] of 34.7 µM, an IC50 [2] of 38.6 µM and an IC50 [3] of 31.4 µM. For the same molecule, the inhibition [4] was 75.7%, the IC50 [5] was 20.3 µM and the IC50 [6] was 39.1 µM.

With `CNC(=O)c1ccccc1Oc1nc(Nc2cccc(C(C)C)c2)ncc1Br` the IC50 [1] was 17.5 µM, the IC50 [2] was 14.1 µM and the IC50 [3] was 19.4 µM. The inhibition [4] was 84%, the IC50 [5] was 7.14 µM and the IC50 [6] was 26.5 µM.

`CNC(=O)c1ccccc1Oc1nc(Nc2cccc(OC)c2)ncc1Br` gave an IC50 [1] of 16.2 µM, an IC50 [2] of 24.3 µM and an IC50 [3] of 17.8 µM. For the same molecule, the inhibition [4] was 50.5%, the IC50 [5] was 6.23 µM and the IC50 [6] was 18.2 µM.

`CNC(=O)c1ccccc1Oc1nc(Nc2ccc(Cl)cc2F)ncc1Br` gave an IC50 [1] greater than 50 µM, an IC50 [2] greater than 50 µM and an IC50 [3] greater than 50 µM. For the same molecule, the inhibition [4] was 17.8%, the IC50 [5] was 38.1 µM and the IC50 [6] was greater than 50 µM.

`COc1cc(Nc2nccc(NCCCN)n2)cc(OC)c1OC` showed an IC50 [1] greater than 50 µM, an IC50 [2] greater than 50 µM and an IC50 [3] of 45.8 µM. The inhibition [4] was 17.7%, the IC50 [5] was 29.7 µM and the IC50 [6] was greater than 50 µM.
